Our source for the Biodistribution values is ChEMBL document CHEMBL1124396, “New brain perfusion imaging agents based on 99mTc-bis(aminoethanethiol) complexes: stereoisomers and biodistribution” (J Med Chem, 1989).

For data set [1], the system named is Rattus norvegicus. As to the kind of experiment: Biodistribution in the kidneys of rat, 2 min after administration. Type of data set: ADME, organism-based, Kidney. The following applies: in vivo. In outline: (§1)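 Male Sprague-Dawley rats (200-300 g) under ether anesthesia were given the 99mTc complex (0.5-20 μCi in 0.2 mL saline) iv via the femoral vein. Organs were taken at 2 or 15 min. Uptake is reported as % dose/organ, found by comparing tissue radioactivity with dilutions of the injected dose.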

The test system of data set [2] is Rattus norvegicus. Put plainly: Biodistribution in the thyroid of rat, 2 min after administration. Type of data set: ADME, organism-based, Thyroid gland. The following applies: in vivo. In a few lines: as §1
Data set [3] has as its system Rattus norvegicus. As to the kind of experiment: Biodistribution in the muscle of rat, 2 min after administration. Type of data set: ADME, organism-based, Muscle tissue. The following applies: in vivo. In outline:
as §1

For data set [4], the system named is Rattus norvegicus. Put plainly: Biodistribution in the thyroid of rat, 15 min after administration. The class given is ADME, organism-based, Thyroid gland. The following applies: in vivo, 0.25 h. In a few lines:
as §1

The subject of data set [5] is Rattus norvegicus. As to the kind of experiment: Biodistribution in the stomach of rat, 2 min after administration. The class given is ADME, organism-based. The settings on record: in vivo. In a few lines:
as §1

Data set [6] has as its system Rattus norvegicus. As to the kind of experiment: Biodistribution in the brain of rat, 15 min after administration. The class given is ADME, organism-based. The settings on record: in vivo, 0.25 h. In a few lines:
as §1

In data set [7] the test system is Rattus norvegicus. Put plainly: Biodistribution in the brain blood of rat, 2 min after administration. Type of data set: ADME, organism-based. The settings on record: in vivo. In outline: (§2)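 Rats (male Sprague-Dawley, 200-300 g) received the 99mTc complex iv (femoral vein, ether anesthesia; 0.5-20 μCi in 0.2 mL saline) and were sampled at 2 or 15 min. % dose/organ was converted to % dose/gram using mean organ weights (brain 1.65 g, blood 18 g). Brain:blood ratio was taken from these % dose/gram values.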

For data set [8], the system named is Rattus norvegicus. Put plainly: Biodistribution in the liver of rat, 15 min after administration. Type of data set: ADME, organism-based. The settings on record: in vivo, 0.25 h. In outline:
as §1

Data set [9] has as its system Rattus norvegicus. As to the kind of experiment: Biodistribution in the spleen of rat, 15 min after administration. Type of data set: ADME, organism-based. The following applies: in vivo, 0.25 h. In a few lines:
as §1

Data set [10] has as its system Rattus norvegicus. As to the kind of experiment: Biodistribution in the kidneys of rat, 15 min after administration. The class given is ADME, organism-based, Kidney. The following applies: in vivo, 0.25 h. In a few lines:
as §1

Data set [11] deals with Rattus norvegicus. Put plainly: Biodistribution in the lungs of rat, 2 min after administration. The class given is ADME, organism-based, Lung. The settings on record: in vivo. In outline: as §1
The test system of data set [12] is Rattus norvegicus. As to the kind of experiment: Biodistribution in the blood of rat, 15 min after administration. The following applies: in vivo, 0.25 h. The class given is ADME, organism-based. In outline:
as §1

Data set [13] deals with Rattus norvegicus. Put plainly: Biodistribution in the blood of rat, 2 min after administration. The class given is ADME, organism-based. The settings on record: in vivo. In a few lines: as §1
Data set [14] deals with Rattus norvegicus. As to the kind of experiment: Biodistribution in the skin of rat, 2 min after administration. The settings on record: in vivo. Type of data set: ADME, organism-based, Zone of skin. In outline:
as §1

The test system of data set [15] is Rattus norvegicus. As to the kind of experiment: Biodistribution in the heart of rat, 2 min after administration. The class given is ADME, organism-based. The settings on record: in vivo. In a few lines: as §1
Data set [16] relates to Rattus norvegicus. Put plainly: Biodistribution in the muscle of rat, 15 min after administration. Type of data set: ADME, organism-based, Muscle tissue. The following applies: in vivo, 0.25 h. In outline: as §1
Data set [17] concerns Rattus norvegicus. Put plainly: Biodistribution in the stomach of rat, 15 min after administration. The class given is ADME, organism-based. The following applies: in vivo, 0.25 h. In a few lines: as §1
The test system of data set [18] is Rattus norvegicus. Put plainly: Biodistribution in the lungs of rat, 15 min after administration. Type of data set: ADME, organism-based, Lung. The settings on record: in vivo, 0.25 h. In outline: as §1
The subject of data set [19] is Rattus norvegicus. Put plainly: Biodistribution in the heart of rat, 15 min after administration. Type of data set: ADME, organism-based. The following applies: in vivo, 0.25 h. In a few lines: as §1
For data set [20], the system named is Rattus norvegicus. As to the kind of experiment: Biodistribution in the spleen of rat, 2 min after administration. The following applies: in vivo. The class given is ADME, organism-based. In a few lines: as §1
Data set [21] has as its system Rattus norvegicus. As to the kind of experiment: Biodistribution in the brain blood of rat, 15 min after administration. The class given is ADME, organism-based. The following applies: in vivo, 0.25 h. In a few lines: as §2
The subject of data set [22] is Rattus norvegicus. As to the kind of experiment: Biodistribution in the skin of rat, 15 min after administration. Type of data set: ADME, organism-based, Zone of skin. The settings on record: in vivo, 0.25 h. In outline: as §1

Several values for one entry are separate records, joined by “and”; a condition that tells them apart may be missing. Identical values can stand only once.

Regarding “(Syn-isomer) 99mTc-2,3-bis(2-thioacetamido)propanate”, the Biodistribution with Rattus norvegicus [1] is 7.8%; in the data set with Rattus norvegicus [2], 0.22%; with Rattus norvegicus [3], 8.43%; in the data set with Rattus norvegicus [4], 0.07%; in the data set with Rattus norvegicus [5], 1.85%; in the data set with Rattus norvegicus [6] it was 1.08%. Besides, the Biodistribution with Rattus norvegicus [7] is 5.33%; in the data set on Rattus norvegicus [8] it was 18.6%; in the data set with Rattus norvegicus [9], 0.79%; in the data set with Rattus norvegicus [10] it was 2.22%; in the data set with Rattus norvegicus [11], 9.18% and 2.77%; with Rattus norvegicus [12] it was 2.04%. The Biodistribution in the data set with Rattus norvegicus [13] was 5.37% and 2.46%; with Rattus norvegicus [14], 9.18%; in the data set on Rattus norvegicus [15] it was 2.46%; in the data set with Rattus norvegicus [16] it was 18.1%; in the data set on Rattus norvegicus [17], 4.51%; in the data set with Rattus norvegicus [18] it was 3.38%. Also, the Biodistribution in the data set on Rattus norvegicus [19] amounted to 0.43%; with Rattus norvegicus [20], 0.7%; with Rattus norvegicus [21] it was 5.82%; in the data set with Rattus norvegicus [22], 15.7%.
